30 molecules from ChEMBL document CHEMBL1152730, “Non-peptidic substrate-mimetic inhibitors of Akt as potential anti-cancer agents” (Bioorg Med Chem, 2009) can be followed below.

Numbered stars: 1 amine (or outer) side, 2 acyl side, 3 side chain; on linkers, the order of the positions; unused ones are H or OH. Square brackets hold non-standard residues; d marks the D form. Peptide text beside a SMILES is read from it. * marks the point of attachment. X2 = O=C(c1ccc(N[*:1])cc1-c1cccc2ccccc12)[*:2]; X1 = O=C(c1ccc(N[*:1])c(-c2ccccc2)c1)[*:2]; X3 = O=C(c1ccc(N[*:1])cc1-c1ccccc1)[*:2]; X4 = Cc1cc(C(=O)[*:2])ccc1N[*:1]; NHBn = c1ccc(CN*)cc1

This experiment addresses RAC-alpha serine/threonine-protein kinase (Homo sapiens, UniProt P31749). Briefly: Inhibition of Akt1 by fluorescence polarization assay. The procedure, abridged:
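Substrate 100 nM 5FAM-labelled GSK3-derived peptide, ATP 5 μM, inhibitor added from DMSO stock. Incubated 1 h at room temperature, then quenched with IMAP binding solution. Phosphorylation read by fluorescence polarization; IC50 determined.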

RAC-alpha serine/threonine-protein kinase, sequence (P31749 whole entry): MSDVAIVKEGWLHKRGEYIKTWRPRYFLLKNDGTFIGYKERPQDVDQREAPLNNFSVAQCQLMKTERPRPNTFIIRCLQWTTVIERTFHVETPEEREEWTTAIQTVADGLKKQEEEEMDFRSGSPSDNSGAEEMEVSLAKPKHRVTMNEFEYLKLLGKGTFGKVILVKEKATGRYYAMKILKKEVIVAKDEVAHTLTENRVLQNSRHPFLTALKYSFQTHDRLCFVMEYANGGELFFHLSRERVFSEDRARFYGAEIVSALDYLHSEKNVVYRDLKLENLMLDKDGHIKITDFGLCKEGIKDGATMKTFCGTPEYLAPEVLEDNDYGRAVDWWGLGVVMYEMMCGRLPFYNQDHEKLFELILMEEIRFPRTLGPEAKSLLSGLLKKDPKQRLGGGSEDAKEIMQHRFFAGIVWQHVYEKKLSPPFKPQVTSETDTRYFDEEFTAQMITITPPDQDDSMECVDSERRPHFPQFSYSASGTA

For `NC(N)=NCC(=O)Nc1ccc(-c2cc3cc(N(Cc4ccccc4)Cc4ccccc4)ccc3[nH]2)cc1`, inhibition was half-maximal at 126 µM (IC50).

The molecule `CC(=O)N[C@@H](CCCNC(=N)N)C(=O)Nc1ccc(C(=O)N[C@H](C(=O)N[C@@H](Cc2ccccc2)C(=O)NCc2ccccc2)C(C)C)cc1-c1ccccc1` displayed an IC50 of 288 µM.

In the case of `Cc1ccc(CN(Cc2ccc(C)cc2)c2ccc(NC(=O)c3ccc(NCCNC(=N)N)c(-c4ccccc4)c3)cc2)cc1`, the midpoint of inhibition, the IC50, lay at 215 µM.

`N#Cc1ccc(CN(Cc2ccc(C#N)cc2)c2ccc(NC(=O)c3ccc(NCCNC(=N)N)c(-c4ccc5ccccc5c4)c3)cc2)cc1` showed an IC50 of 17 µM.

Molecule `CC(=O)N[C@@H](CCCNC(=N)N)C(=O)Nc1ccc(C(=O)N[C@H](C(=O)N[C@@H](Cc2ccccc2)C(=O)NCc2ccccc2)C(C)C)c(-c2ccccc2)c1` came in with a half-maximal inhibitory concentration (IC50) of 173 µM.

Regarding `N=C(N)NCCNc1ccc(C(=O)Nc2ccc(N(Cc3ccccc3)Cc3ccccc3)cc2)cc1-c1ccc(-c2ccccc2)cc1`, the half-maximal inhibitory concentration (IC50) turned out to be 83 µM.

Consider `Cc1cccc(CN(Cc2cccc(C)c2)c2ccc(NC(=O)c3ccc(NCCNC(=N)N)c(-c4ccccc4)c3)cc2)c1`, for which the half-inhibitory concentration (IC50) is 152 µM.

`N=C(N)NCCNc1ccc(C(=O)Nc2ccc(N(Cc3ccc(-c4ccccc4)cc3)Cc3ccc(-c4ccccc4)cc3)cc2)cc1-c1ccccc1` showed a 50% inhibitory concentration (IC50) of 84 µM.

`CC(C)c1ccc(CN(Cc2ccc(C(C)C)cc2)c2ccc(NC(=O)c3ccc(NCCNC(=N)N)c(-c4ccccc4)c3)cc2)cc1`: 28 µM corresponded to half-maximal inhibition (IC50).

`N=C(N)NCCNc1ccc(C(=O)Nc2ccc(N(Cc3cccc4ccccc34)Cc3cccc4ccccc34)cc2)cc1-c1ccccc1`: the half-inhibitory concentration (IC50) is 43 µM.

For the molecule `CC(=O)NCC(=O)N[C@@H](CCCNC(=N)N)C(=O)N1CCC[C@H]1C(=O)N[C@@H](CCCNC(=N)N)C(=O)Nc1ccc(C(=O)N[C@H](C(=O)N[C@@H](Cc2ccccc2)C(=O)NCc2ccccc2)C(C)C)c(-c2ccccc2)c1` (Ac-GRPR[X3]VF-NHBn), the IC50 was determined as 16 µM.

As to `N=C(N)NCCNc1ccc(C(=O)Nc2ccc(N(Cc3ccccc3)Cc3ccccc3)cc2)cc1-c1ccc2ccccc2c1`, the IC50 is 44 µM.

For the molecule `CC(=O)N[C@@H](CCCNC(=N)N)C(=O)Nc1ccc(C(=O)Nc2ccc3c(=O)n(Cc4ccccc4)c(=O)n(Cc4ccccc4)c3c2)cc1`, the IC50 came to 112 µM.

With `N#Cc1ccc(CN(Cc2ccc(C#N)cc2)c2ccc3[nH]c(-c4ccc(NC(=O)CN=C(N)N)cc4)cc3c2)cc1`, inhibition was half-maximal at 32 µM (IC50).

Molecule `CC(=O)N[C@@H](CCCNC(=N)N)C(=O)Nc1ccc(C(=O)Nc2ccc3c(c2)c(=O)n(Cc2ccccc2)c(=O)n3Cc2ccccc2)cc1` yielded an IC50 of 232 µM.

With `N#Cc1ccc(-c2cc(C(=O)Nc3ccc(N(Cc4ccccc4)Cc4ccccc4)cc3)ccc2NCCNC(=N)N)cc1`, the 50% inhibitory concentration (IC50) was found to be 78 µM.

`N#Cc1ccc(CN(Cc2ccc(C#N)cc2)c2ccc(NC(=O)c3ccc(NC(=O)CNC(=N)N)c(-c4ccc5ccccc5c4)c3)cc2)cc1` yielded an IC50 of 12 µM.

`N#Cc1ccc(CN(Cc2ccc(C#N)cc2)c2ccc(NC(=O)c3ccc(NCCNC(=N)N)c(-c4ccccc4)c3)cc2)cc1`: the IC50 was found to be 19 µM.

Molecule `CC(=O)NCC(=O)N[C@@H](CCCNC(=N)N)C(=O)N1CCC[C@H]1C(=O)N[C@@H](CCCNC(=N)N)C(=O)Nc1ccc(C(=O)N[C@H](C(=O)N[C@@H](Cc2ccccc2)C(=O)NCc2ccccc2)C(C)C)cc1-c1ccccc1` (Ac-GRPR[X1]VF-NHBn) yielded a concentration for half-maximal inhibition (IC50) above 500 µM.

`CC(=O)NCC(=O)N[C@@H](CCCNC(=N)N)C(=O)N1CCC[C@H]1C(=O)N[C@@H](CCCNC(=N)N)C(=O)Nc1ccc(C(=O)N[C@H](C(=O)N[C@@H](Cc2ccccc2)C(=O)NCc2ccccc2)C(C)C)c(-c2cccc3ccccc23)c1` (Ac-GRPR[X2]VF-NHBn): half-maximal inhibition (IC50) required 78 µM.

`N=C(N)NCCNc1ccc(C(=O)Nc2ccc(N(Cc3ccc4ccccc4c3)Cc3ccc4ccccc4c3)cc2)cc1-c1ccccc1` registered a concentration for half-maximal inhibition (IC50) of 23 µM.

For `N=C(N)NCCNc1ccc(C(=O)Nc2ccc(N(Cc3ccc(F)cc3)Cc3ccc(F)cc3)cc2)cc1-c1ccccc1`, the half-maximal inhibitory concentration (IC50) amounted to 55 µM.

Molecule `COC(=O)c1ccc(-c2cc(C(=O)Nc3ccc(N(Cc4ccccc4)Cc4ccccc4)cc3)ccc2NCCNC(=N)N)cc1` came in with a half-maximal inhibitory concentration (IC50) of 158 µM.

Turning to `CC(C)c1ccc(CN(Cc2ccc(C(C)C)cc2)c2ccc(NC(=O)c3ccc(NCCNC(=N)N)c(-c4ccc5ccccc5c4)c3)cc2)cc1`, the IC50 amounted to 38 µM.

Consider `N=C(N)NCCNc1ccc(C(=O)Nc2ccc(N(Cc3ccccc3)Cc3ccccc3)cc2)cc1`, for which the 50% inhibitory concentration (IC50) is 96 µM.

`CC(C)c1ccc(CN(Cc2ccc(C(C)C)cc2)c2ccc(NC(=O)c3ccc(NC(=O)CNC(=N)N)c(-c4ccc5ccccc5c4)c3)cc2)cc1` came in with a half-maximal inhibitory concentration (IC50) of 17 µM.

As for `CC(=O)NCC(=O)N[C@@H](CCCNC(=N)N)C(=O)N1CCC[C@H]1C(=O)N[C@@H](CCCNC(=N)N)C(=O)Nc1ccc(C(=O)N[C@H](C(=O)N[C@@H](Cc2ccccc2)C(=O)NCc2ccccc2)C(C)C)cc1C` (Ac-GRPR[X4]VF-NHBn), the 50% inhibitory concentration (IC50) is 50 µM.

`CC(C)c1ccc(-c2cc(C(=O)Nc3ccc(N(Cc4ccccc4)Cc4ccccc4)cc3)ccc2NCCNC(=N)N)cc1` returned a 50% inhibitory concentration (IC50) of 52 µM.

`N=C(N)NCCNc1ccc(C(=O)Nc2ccc(N(Cc3ccccc3)Cc3ccccc3)cc2)cc1-c1ccccc1` yielded an IC50 of 84 µM.

The molecule `CC(=O)Nc1ccc(-c2cc(C(=O)Nc3ccc(N(Cc4ccccc4)Cc4ccccc4)cc3)ccc2NCCNC(=N)N)cc1` had a concentration for half-maximal inhibition (IC50) of 253 µM.
